According to ChEMBL document CHEMBL2046332, “Substrate analog studies of the ω-regiospecificity of Mycobacterium tuberculosis cholesterol metabolizing cytochrome P450 enzymes CYP124A1, CYP125A1 and CYP142A1” (Bioorg Med Chem, 2012):
Activity calls are given as the source filed them. The rule behind the calls is not given here.

Tests used:
[1] = test system: Mycobacterium tuberculosis; assay: Activity of Mycobacterium tuberculosis CYP142A1 assessed as compound oxidation at 50 uM incubated for 1 hr at 25 degC by GC-MS method
Method in brief: (§1)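 Each P450 (250 nM) was incubated with 50 μM substrate, 5 μg catalase, 50 μg/mL ferredoxin, 0.16 U/mL ferredoxin-NADP+ reductase, and an NADPH-regenerating system (1 mM glucose-6-phosphate, 2.4 U/mL G6P dehydrogenase, 5 mM MgCl2, 800 μM NADP+). Buffer was 50 mM potassium phosphate pH 7.5, 25 °C, 1 h. Quenched with HCl, extracted into hexanes, TMS-derivatised, GC-MS. Controls lacked P450 or NADPH.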

[2] = test system: Mycobacterium tuberculosis; assay: Activity of Mycobacterium tuberculosis CYP124A1 assessed as compound oxidation at 50 uM incubated for 1 hr at 25 degC by GC-MS method; method in brief: as §1
[3] = test system: Mycobacterium tuberculosis; assay: Activity of Mycobacterium tuberculosis CYP142A1 assessed as relative apparent turnover number at 50 uM incubated for 1 hr at 25 degC by GC-MS method relative to cholesterol
[4] = target: T1, Steroid C26-monooxygenase (Mycobacterium tuberculosis, UniProt P9WPP1); assay: Binding affinity to Mycobacterium tuberculosis CYP125A1 assessed as type 1 binding mode at 0.05 to 0.2 uM by UV-visible spectrophotometry
T1 sequence (P9WPP1 whole entry): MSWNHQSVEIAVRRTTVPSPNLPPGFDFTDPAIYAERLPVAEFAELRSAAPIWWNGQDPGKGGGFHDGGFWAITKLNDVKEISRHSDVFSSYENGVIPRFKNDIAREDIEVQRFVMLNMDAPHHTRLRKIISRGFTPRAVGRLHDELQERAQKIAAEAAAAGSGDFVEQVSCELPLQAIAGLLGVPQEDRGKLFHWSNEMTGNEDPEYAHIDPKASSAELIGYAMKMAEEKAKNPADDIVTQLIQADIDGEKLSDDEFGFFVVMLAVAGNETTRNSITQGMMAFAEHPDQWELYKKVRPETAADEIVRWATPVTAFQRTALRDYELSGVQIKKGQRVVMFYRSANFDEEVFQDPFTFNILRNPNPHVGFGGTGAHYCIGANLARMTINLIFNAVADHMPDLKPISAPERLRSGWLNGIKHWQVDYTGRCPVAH
Method in brief: (§2)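 Spectral titration of each P450 with steroid solubilised in methyl β-cyclodextrin. Ligand-induced low-spin/high-spin shifts were followed in the Soret region and at ~650 nm to assign binding type. Absolute spectra of the P450–steroid complexes were also examined.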

[5] = test system: Mycobacterium tuberculosis; assay: Activity of Mycobacterium tuberculosis CYP124A1 assessed as apparent turnover number at 50 uM incubated for 1 hr at 25 degC by GC-MS method; method in brief: as §1
[6] = test system: Mycobacterium tuberculosis; assay: Activity of Mycobacterium tuberculosis CYP142A1 assessed as apparent turnover number at 50 uM incubated for 1 hr at 25 degC by GC-MS method; method in brief: as §1
[7] = test system: Mycobacterium tuberculosis; assay: Activity of Mycobacterium tuberculosis CYP124A1 assessed as relative apparent turnover number at 50 uM incubated for 1 hr at 25 degC by GC-MS method relative to cholesterol
[8] = target: T1, Steroid C26-monooxygenase; assay: Activity of Mycobacterium tuberculosis CYP125A1 assessed as apparent turnover number at 50 uM incubated for 1 hr at 25 degC by GC-MS method; method in brief: as §1
[9] = target: T1, Steroid C26-monooxygenase; assay: Activity of Mycobacterium tuberculosis CYP125A1 assessed as relative apparent turnover number at 50 uM incubated for 1 hr at 25 degC by GC-MS method relative to cholesterol
[10] = test system: Mycobacterium tuberculosis; assay: Binding affinity to Mycobacterium tuberculosis CYP142A1 assessed as type 1 binding mode at 0.05 to 0.2 uM by UV-visible spectrophotometry; method in brief: as §2
[11] = test system: Mycobacterium tuberculosis; assay: Binding affinity to Mycobacterium tuberculosis CYP124A1 assessed as type 1 binding mode at 0.05 to 0.2 uM by UV-visible spectrophotometry; method in brief: as §2

Row | SMILES | Activity [1] | Activity [2] | Activity [4] | Activity [10] | Activity [11] | further results
1 | CSCCC[C@@H](C)[C@H]1CC[C@H]2[C@@H]3CCC4=CC(=O)CC[C@]4(C)[C@H]3CC[C@]12C | Active | Active |  |  |  | 
2 | CC(Br)CCC[C@@H](C)[C@H]1CC[C@H]2[C@@H]3CCC4=CC(=O)CC[C@]4(C)[C@H]3CC[C@]12C (mixture of isomers) | Active | Active |  |  |  | 
3 | CC(Cl)CCC[C@@H](C)[C@H]1CC[C@H]2[C@@H]3CC=C4C[C@@H](O)CC[C@]4(C)[C@H]3CC[C@]12C (mixture of isomers) |  |  | Active | Active | Active | Activity [3]: 53.7%; Kcat(app) [5]: 0.0075 s⁻¹; Kcat(app) [6]: 0.15 s⁻¹; Activity [7]: 29.8%; Kcat(app) [8]: 0.122 s⁻¹; Activity [9]: 26%
4 | CC(Cl)CCC[C@@H](C)[C@H]1CC[C@H]2[C@@H]3CCC4=CC(=O)CC[C@]4(C)[C@H]3CC[C@]12C (mixture of isomers) | Active | Active |  |  |  | 
5 | CC(C)CCC[C@@H](C)[C@H]1CC[C@H]2[C@@H]3CC=C4C[C@@H](O)CC[C@]4(C)[C@H]3CC[C@]12C [CHOLESTEROL] |  |  | Active | Active | Active | Kcat(app) [5]: 0.025 s⁻¹; Kcat(app) [6]: 0.278 s⁻¹; Kcat(app) [8]: 0.467 s⁻¹
6 | CC(C)=CCC[C@@H](C)[C@H]1CC[C@@]2(C)C3=C(CC[C@]12C)[C@@]1(C)CC[C@H](O)C(C)(C)[C@@H]1CC3 [LANOSTEROL] |  |  | Active | Active | Active | Activity [3]: 132%; Kcat(app) [6]: 0.368 s⁻¹; Kcat(app) [8]: 0.1728 s⁻¹; Activity [9]: 37%
7 | CCC(C)CCC[C@@H](C)[C@H]1CC[C@H]2[C@@H]3CC=C4C[C@@H](O)CC[C@]4(C)[C@H]3CC[C@]12C (mixture of isomers) |  |  | Active | Active | Active | Activity [3]: 58.7%; Kcat(app) [6]: 0.163 s⁻¹; Kcat(app) [8]: 0.317 s⁻¹; Activity [9]: 68.1%
8 | CC(C)CCC[C@@H](C)[C@H]1CC[C@H]2[C@@H]3CC[C@@H]4CC(=O)CC[C@]4(C)[C@H]3CC[C@]12C | Active | Active |  |  |  | 
9 | CC(C)=CCC[C@@H](C)[C@H]1CC[C@@]2(C)C3=C(CC[C@]12C)[C@@]1(C)CCC(=O)C(C)(C)[C@@H]1CC3 | Active | Active |  |  |  | 
10 | CC(C)CCC[C@@H](C)[C@H]1CC[C@H]2[C@@H]3CCC4=CC(=O)CC[C@]4(C)[C@H]3CC[C@]12C [4-CHOLESTEN 3-ONE] | Active | Active | Active | Active | Active | 
11 | C[C@H](CCCBr)[C@H]1CC[C@H]2[C@@H]3CCC4=CC(=O)CC[C@]4(C)[C@H]3CC[C@]12C | Active | Active |  |  |  | 
12 | CC(C)=CCC[C@@H](C)[C@H]1CC[C@H]2[C@@H]3CCC4=CC(=O)CC[C@]4(C)[C@H]3CC[C@]12C | Active | Active |  |  |  | 
13 | C=C(C)CCC[C@@H](C)[C@H]1CC[C@H]2[C@@H]3CCC4=CC(=O)CC[C@]4(C)[C@H]3CC[C@]12C | Active | Active |  |  |  | 
14 | CCCCC[C@@H](C)[C@H]1CC[C@H]2[C@@H]3CCC4=CC(=O)CC[C@]4(C)[C@H]3CC[C@]12C | Active | Active |  |  |  | 
15 | CCC(C)CCC[C@@H](C)[C@H]1CC[C@H]2[C@@H]3CCC4=CC(=O)CC[C@]4(C)[C@H]3CC[C@]12C (mixture of isomers) | Active | Active |  |  |  | 
16 | C=CCCC[C@@H](C)[C@H]1CC[C@H]2[C@@H]3CCC4=CC(=O)CC[C@]4(C)[C@H]3CC[C@]12C | Active | Active |  |  |  | 
